ChEMBL document CHEMBL1135354, “Synthesis and activity of a novel class of tribasic macrocyclic antibiotics: the triamilides” (2002)
≈ marks a conversion by molar mass, not a printed value.

Columns and labels:
Format in all cases: functional
Pasteurella multocida [1] = assay: Minimum inhibitory concentration required to inhibit growth of Pasteurella multocida in vitro by microdilution method.; conditions: Pasteurella multocida; read-out: MIC
Procedure, shortened: (§1)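 Broth microdilution per NCCLS; E. coli 51A0150 (poultry lung) and P. multocida 59A0067 (turkey). Overnight BHI plate colonies suspended in saline to OD625 0.09 (0.5 McFarland), diluted 1:100 in BHI broth; final ~5×10^5 cfu/mL against 2-fold serial dilutions in BHI broth.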

Escherichia coli = assay: In vitro minimum inhibitory concentration required to inhibit growth of Escherichia coli.; conditions: Escherichia coli; procedure, shortened: as §1
Pasteurella multocida [2] = assay: Effective dose required to inhibit Pasteurella multocida infection model in mouse by subcutaneous administration; conditions: Pasteurella multocida, sc; read-out: ED50
Procedure, shortened: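 Mice infected intranasally with P. multocida (respiratory disease model); drug given subcutaneously 0.5 h post-infection at 5–80 mg/kg. ED50 derived from number of surviving mice 4 days after infection.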

Row | SMILES | MIC (Pasteurella multocida [1]) [µg/mL] | MIC (Escherichia coli) [µg/mL] | ED50 (Pasteurella multocida [2]) [mg/kg]
1 | CC[C@H]1OC(=O)[C@H](C)[C@@H](O[C@H]2C[C@@](C)(OC)[C@](O)(CN(C)C)[C@H](C)O2)[C@H](C)[C@@H](O[C@@H]2O[C@H](C)C[C@H](N(C)C)[C@H]2O)[C@](C)(O)C[C@@H](C)CN[C@H](C)[C@@H](O)[C@]1(C)O | 0.05 (≈ 0.0631 µM) | 0.39 (≈ 0.492 µM) | 5.9
2 | CC[C@H]1OC(=O)[C@H](C)[C@@H](O[C@H]2C[C@@](C)(OC)[C@](O)(CN3CCCC3)[C@H](C)O2)[C@H](C)[C@@H](O[C@@H]2O[C@H](C)C[C@H](N(C)C)[C@H]2O)[C@](C)(O)C[C@@H](C)CN[C@H](C)[C@@H](O)[C@]1(C)O | 0.05 (≈ 0.0611 µM) | 0.2 (≈ 0.244 µM) | < 10
3 | CC[C@H]1OC(=O)[C@H](C)[C@@H](O[C@H]2C[C@@](C)(OC)[C@](O)(CN3CCCCC3)[C@H](C)O2)[C@H](C)[C@@H](O[C@@H]2O[C@H](C)C[C@H](N(C)C)[C@H]2O)[C@](C)(O)C[C@@H](C)CN[C@H](C)[C@@H](O)[C@]1(C)O | 0.05 (≈ 0.0601 µM) | 0.39 (≈ 0.469 µM) | –
4 | CC[C@H]1OC(=O)[C@H](C)[C@@H](O[C@H]2C[C@@](C)(OC)[C@](O)(CSCCO)[C@H](C)O2)[C@H](C)[C@@H](O[C@@H]2O[C@H](C)C[C@H](N(C)C)[C@H]2O)[C@](C)(O)C[C@@H](C)CN[C@H](C)[C@@H](O)[C@]1(C)O | 0.39 (≈ 0.473 µM) | 25 (≈ 30.3 µM) | > 40
5 | CC[C@H]1OC(=O)[C@H](C)[C@@H](O[C@H]2C[C@@](C)(OC)[C@](O)(CNC(C)(C)C)[C@H](C)O2)[C@H](C)[C@@H](O[C@@H]2O[C@H](C)C[C@H](N(C)C)[C@H]2O)[C@](C)(O)C[C@@H](C)CN[C@H](C)[C@@H](O)[C@]1(C)O | 0.05 (≈ 0.061 µM) | 0.39 (≈ 0.476 µM) | 9.6
6 | CCCCNC[C@]1(O)[C@H](C)O[C@@H](O[C@H]2[C@H](C)[C@@H](O[C@@H]3O[C@H](C)C[C@H](N(C)C)[C@H]3O)[C@](C)(O)C[C@@H](C)CN[C@H](C)[C@@H](O)[C@](C)(O)[C@@H](CC)OC(=O)[C@@H]2C)C[C@@]1(C)OC | 0.1 (≈ 0.122 µM) | 0.78 (≈ 0.951 µM) | 17
7 | CC[C@H]1OC(=O)[C@H](C)[C@@H](O[C@H]2C[C@@](C)(OC)[C@](O)(CNC3CC3)[C@H](C)O2)[C@H](C)[C@@H](O[C@@H]2O[C@H](C)C[C@H](N(C)C)[C@H]2O)[C@](C)(O)C[C@@H](C)CN[C@H](C)[C@@H](O)[C@]1(C)O | 0.1 (≈ 0.124 µM) | 0.78 (≈ 0.97 µM) | 15
8 | CC[C@H]1OC(=O)[C@H](C)[C@@H](O[C@H]2C[C@@](C)(OC)[C@](O)(CN)[C@H](C)O2)[C@H](C)[C@@H](O[C@@H]2O[C@H](C)C[C@H](N(C)C)[C@H]2O)[C@](C)(O)C[C@@H](C)CN[C@H](C)[C@@H](O)[C@]1(C)O | 0.39 (≈ 0.51 µM) | 6.25 (≈ 8.18 µM) | –
9 | CC[C@H]1OC(=O)[C@H](C)[C@@H](O[C@H]2C[C@@](C)(OC)[C@@](O)(CN(C)C)[C@H](C)O2)[C@H](C)[C@@H](O[C@@H]2O[C@H](C)C[C@H](N(C)C)[C@H]2O)[C@](C)(O)C[C@@H](C)CN[C@H](C)[C@@H](O)[C@]1(C)O | < 0.1 | 0.39 (≈ 0.492 µM) | 9.9
10 | CC[C@H]1OC(=O)[C@H](C)[C@@H](O[C@H]2C[C@@](C)(OC)[C@@](O)(CN3CCCC3)[C@H](C)O2)[C@H](C)[C@@H](O[C@@H]2O[C@H](C)C[C@H](N(C)C)[C@H]2O)[C@](C)(O)C[C@@H](C)CN[C@H](C)[C@@H](O)[C@]1(C)O | 50 (≈ 61.1 µM) | 0.2 (≈ 0.244 µM) | 7.3
11 | CC[C@H]1OC(=O)[C@H](C)[C@@H](O[C@H]2C[C@@](C)(OC)[C@@](O)(CNC3CC3)[C@H](C)O2)[C@H](C)[C@@H](O[C@@H]2O[C@H](C)C[C@H](N(C)C)[C@H]2O)[C@](C)(O)C[C@@H](C)CN[C@H](C)[C@@H](O)[C@]1(C)O | 0.05 (≈ 0.0622 µM) | 0.2 (≈ 0.249 µM) | 20
12 | CC[C@H]1OC(=O)[C@H](C)[C@@H](O[C@H]2C[C@@](C)(OC)[C@@](O)(CN)[C@H](C)O2)[C@H](C)[C@@H](O[C@@H]2O[C@H](C)C[C@H](N(C)C)[C@H]2O)[C@](C)(O)C[C@@H](C)CN[C@H](C)[C@@H](O)[C@]1(C)O | 0.39 (≈ 0.51 µM) | 6.25 (≈ 8.18 µM) | 30
13 | CC[C@H]1OC(=O)[C@H](C)[C@@H](O[C@H]2C[C@@](C)(OC)[C@@](O)(CNCC3CC3)[C@H](C)O2)[C@H](C)[C@@H](O[C@@H]2O[C@H](C)C[C@H](N(C)C)[C@H]2O)[C@](C)(O)C[C@@H](C)CN[C@H](C)[C@@H](O)[C@]1(C)O | 0.1 (≈ 0.122 µM) | 0.39 (≈ 0.477 µM) | 5.7
14 | CCCNC[C@@]1(O)[C@H](C)O[C@@H](O[C@H]2[C@H](C)[C@@H](O[C@@H]3O[C@H](C)C[C@H](N(C)C)[C@H]3O)[C@](C)(O)C[C@@H](C)CN[C@H](C)[C@@H](O)[C@](C)(O)[C@@H](CC)OC(=O)[C@@H]2C)C[C@@]1(C)OC | 0.1 (≈ 0.124 µM) | 0.39 (≈ 0.484 µM) | 12
15 | CC[C@H]1OC(=O)[C@H](C)[C@@H](O[C@H]2C[C@@](C)(OC)[C@@](O)(Cn3ccnn3)[C@H](C)O2)[C@H](C)[C@@H](O[C@@H]2O[C@H](C)C[C@H](N(C)C)[C@H]2O)[C@](C)(O)C[C@@H](C)CN[C@H](C)[C@@H](O)[C@]1(C)O | 0.05 (≈ 0.0613 µM) | 0.78 (≈ 0.956 µM) | 23
16 | CC[C@H]1OC(=O)[C@H](C)[C@@H](O[C@H]2C[C@@](C)(OC)[C@@](O)(CN(C)CCO)[C@H](C)O2)[C@H](C)[C@@H](O[C@@H]2O[C@H](C)C[C@H](N(C)C)[C@H]2O)[C@](C)(O)C[C@@H](C)CN[C@H](C)[C@@H](O)[C@]1(C)O | 0.1 (≈ 0.122 µM) | 1.56 (≈ 1.9 µM) | 12
17 | CC[C@H]1OC(=O)[C@H](C)[C@@H](O[C@H]2C[C@@](C)(OC)[C@@](O)(CNC(C)(C)C)[C@H](C)O2)[C@H](C)[C@@H](O[C@@H]2O[C@H](C)C[C@H](N(C)C)[C@H]2O)[C@](C)(O)C[C@@H](C)CN[C@H](C)[C@@H](O)[C@]1(C)O | 0.1 (≈ 0.122 µM) | 0.39 (≈ 0.476 µM) | 14
18 | CC[C@H]1OC(=O)[C@H](C)[C@@H](O[C@H]2C[C@@](C)(OC)[C@@](O)(CN(C)C3CC3)[C@H](C)O2)[C@H](C)[C@@H](O[C@@H]2O[C@H](C)C[C@H](N(C)C)[C@H]2O)[C@](C)(O)C[C@@H](C)CN[C@H](C)[C@@H](O)[C@]1(C)O | 0.1 (≈ 0.122 µM) | 0.78 (≈ 0.953 µM) | 17
19 | CC[C@H]1OC(=O)[C@H](C)[C@@H](O[C@H]2C[C@@](C)(OC)[C@@](O)(CN3CCOCC3)[C@H](C)O2)[C@H](C)[C@@H](O[C@@H]2O[C@H](C)C[C@H](N(C)C)[C@H]2O)[C@](C)(O)C[C@@H](C)CN[C@H](C)[C@@H](O)[C@]1(C)O | 0.2 (≈ 0.24 µM) | 3.13 (≈ 3.75 µM) | 49
20 | CC[C@H]1OC(=O)[C@H](C)[C@@H](O[C@H]2C[C@@](C)(OC)[C@@](O)(CSCCO)[C@H](C)O2)[C@H](C)[C@@H](O[C@@H]2O[C@H](C)C[C@H](N(C)C)[C@H]2O)[C@](C)(O)C[C@@H](C)CN[C@H](C)[C@@H](O)[C@]1(C)O | 0.2 (≈ 0.242 µM) | 1.56 (≈ 1.89 µM) | 51
21 | CCCCCCNC[C@@]1(O)[C@H](C)O[C@@H](OC2[C@@H](C)C(=O)O[C@H](CC)[C@@](C)(O)[C@H](O)[C@@H](C)NC[C@H](C)C[C@@](C)(O)[C@H](O[C@@H]3O[C@H](C)C[C@H](N(C)C)[C@H]3O)[C@H]2C)C[C@@]1(C)OC (stereo not given in full) | 0.2 (≈ 0.236 µM) | 0.78 (≈ 0.92 µM) | > 80
22 | CC[C@H]1OC(=O)[C@H](C)[C@@H](O[C@H]2C[C@@](C)(OC)[C@@](O)(Cn3ccnc3)[C@H](C)O2)[C@H](C)[C@@H](O[C@@H]2O[C@H](C)C[C@H](N(C)C)[C@H]2O)[C@](C)(O)C[C@@H](C)CN[C@H](C)[C@@H](O)[C@]1(C)O | 0.2 (≈ 0.245 µM) | 3.13 (≈ 3.84 µM) | 20
23 | CC[C@H]1OC(=O)[C@H](C)[C@@H](O[C@H]2C[C@@](C)(OC)[C@@](O)(CNCCOC)[C@H](C)O2)[C@H](C)[C@@H](O[C@@H]2O[C@H](C)C[C@H](N(C)C)[C@H]2O)[C@](C)(O)C[C@@H](C)CN[C@H](C)[C@@H](O)[C@]1(C)O | < 0.1 | 0.78 (≈ 0.949 µM) | 9.5
24 | CC[C@H]1OC(=O)[C@H](C)[C@@H](O[C@H]2C[C@@](C)(OC)[C@@](O)(CN(CCO)CCO)[C@H](C)O2)[C@H](C)[C@@H](O[C@@H]2O[C@H](C)C[C@H](N(C)C)[C@H]2O)[C@](C)(O)C[C@@H](C)CN[C@H](C)[C@@H](O)[C@]1(C)O | 3.13 (≈ 3.67 µM) | > 50 | –
25 | CC[C@H]1OC(=O)[C@H](C)[C@@H](O[C@H]2C[C@@](C)(OC)[C@@](O)(CNCC(F)(F)F)[C@H](C)O2)[C@H](C)[C@@H](O[C@@H]2O[C@H](C)C[C@H](N(C)C)[C@H]2O)[C@](C)(O)C[C@@H](C)CN[C@H](C)[C@@H](O)[C@]1(C)O | < 0.1 | 1.56 (≈ 1.84 µM) | 46
26 | CCCCNC[C@@]1(O)[C@H](C)O[C@@H](O[C@H]2[C@H](C)[C@@H](O[C@@H]3O[C@H](C)C[C@H](N(C)C)[C@H]3O)[C@](C)(O)C[C@@H](C)CN[C@H](C)[C@@H](O)[C@](C)(O)[C@@H](CC)OC(=O)[C@@H]2C)C[C@@]1(C)OC | < 0.1 | 0.39 (≈ 0.476 µM) | 23
